Like-named read-outs stand apart in the source and are kept apart here.
Assays:
[1] = Properties of the reconstituted AP301 solution; format: physicochemical; details: AP301 25 mg/mL, lyophilized powder reconstituted in water for injection
Aerosol characterization = format: physicochemical
How it was run: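 Test compound supplied as lyophilized powder, reconstituted in water for injection to 25 mg/mL. The solution was aerosolized with an Aeroneb Solo vibrating-mesh nebulizer driven by an Aeroneb Pro-X controller. Particle distribution was measured by Next Generation Impactor at 15 L/min and by laser diffraction. Read-outs were fine particle fraction and average droplet size.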

dog = details: in vivo
[2] = human, in vivo, inhaled or intranasal
[3] = in vivo
healthy male subjects [4] = details: in vivo
healthy male subjects [5] = details: in vivo; remark: listed apart in the source
healthy male subjects [6] = details: in vivo; remark: listed apart in the source
healthy male subjects [7] = details: in vivo; remark: listed apart in the source
healthy male subjects [8] = details: in vivo; remark: listed apart in the source
healthy male subjects [9] = details: in vivo; remark: listed apart in the source
[10] = system: ENaC in primary type II alveolar epithelial cells; details: rat AEC type II cells, cited from earlier work
[11] = system: ENaC in primary type II alveolar epithelial cells; details: dog AEC type II cells, cited from earlier work
[12] = system: ENaC in primary type II alveolar epithelial cells; details: pig AEC type II cells, cited from earlier work
ENaC = details: cell-based studies; no reference given; cited from earlier work
[13] = system: acute lung injury (ALI) in anaesthetized domestic pigs; details: pigs with ALI, single nebulization of 1.0 mg/kg, observation 5 hours; cited from earlier work
animal models = details: various animal models; cited from earlier work
[14] = mouse, in vivo; cited from earlier work
[15] = rat, in vivo; cited from earlier work
[16] = dog, in vivo; cited from earlier work
[17] = 25 mg/mL solution, Aeroneb Solo nebulizer, laser diffraction, Apeptico Research Report, data on file
[18] = whole cell patch clamp, in the presence of AP301

Structure (SMILES): C[C@@H]1NC(=O)CNC(=O)[C@H](CCC(=O)O)NC(=O)[C@@H]2CCCN2C(=O)[C@H]([C@@H](C)O)NC(=O)[C@H](CCC(=O)O)NC(=O)[C@H](CCCNC(=N)N)NC(=O)[C@H](CCC(N)=O)NC(=O)CNC(=O)[C@@H](N)CSSC[C@@H](C(=O)O)NC(=O)[C@H](Cc2ccc(O)cc2)NC(=O)[C@H](Cc2c[nH]c3ccccc23)NC(=O)[C@@H]2CCCN2C(=O)[C@H](CCCCN)NC(=O)[C@H](C)NC(=O)[C@H](CCC(=O)O)NC1=O [AP301]
- osmolarity of the solution [1]: 23 mosmol/L
- pH of the solution [1]: 4.40
- viscosity of the solution [1]: 1.07 mPa s
- average droplet size (Aerosol characterization; [17]): 3.3 μm
- mean fine particle fraction (FPF) (Aerosol characterization; [17]): about 60%
- FPF as determined by NGI (Aerosol characterization; Next Generation Impactor at 15 L/min): 60%
- maximum recommended starting dose (MRSD) (dog): 0.1 mg/kg BW
- Tmax [2]: ~5 min
- AUC(0-t) ([2]; 12 mg): 0.0333 ng·h/mL
- Cmax ([2]; 12 mg): 0.4 ± 0.6 ng/mL
- Tmax ([2]; 12 mg): 5 min
- AUC(0-t) ([2]; 30 mg): 0.0183 ng·h/mL
- Cmax ([2]; 30 mg): 0.3 ± 0.6 ng/mL
- AUC(0-t) ([2]; 60 mg): 0.93 ng·h/mL
- Cmax ([2]; 60 mg): 2.2 ± 1.4 ng/mL
- Tmax ([2]; 60 mg): 5 min
- AUC(0-t) ([2]; 90 mg): 0.758 ng·h/mL
- Cmax ([2]; 90 mg): 2.4 ± 2.1 ng/mL
- AUC(0-t) ([2]; 120 mg): 0.877 ng·h/mL
- Cmax ([2]; 120 mg): 2.2 ± 1.8 ng/mL
- Tmax ([2]; 120 mg): 2.5 min
- maximum exposure values (Cmax) at mean dose-cohort level [3]: exceeding 2.0 ng/mL
- mean Cmax values in the highest dose groups [3]: < 2.5 ng/mL
- median tmax values across dose groups [3]: 0 to 0.083 h
- number of AEs considered related to AP301 inhalation (healthy male subjects [4]): 7
- overall frequency of AEs in subjects randomized to AP301 (healthy male subjects [4]): 25%
- FEV1 declines of ≥20% from baseline (healthy male subjects [5]): no FEV1 declines of ≥20% from baseline were noted in any subject
- effects on airway caliber or vital capacity (FVC, FEV1) (healthy male subjects [5]): absence of relevant dose-dependent effects
- subjects with post-dose FEV1 decline of ≥15% from baseline (healthy male subjects [5]): only a single subject
- content of eNO versus baseline and pooled placebo (healthy male subjects [6]): did not change
- effects on vital signs (SBP, DBP, HR) (healthy male subjects [7]): no clinically meaningful dose-or time-dependent effects
- QTc value (healthy male subjects [8]): ≤ 450 milliseconds
- changes in ECG outcome variables (healthy male subjects [8]): no clinically meaningful or remarkable dose-or time-dependent changes
- changes in safety laboratory variables (healthy male subjects [9]): No clinically meaningful or remarkable dose-or time-dependent changes
- increase of amiloride-sensitive Na+ currents (via ENaC) versus baseline [10, 18]: about 9 fold
- increase of amiloride-sensitive Na+ currents (via ENaC) versus baseline [11, 18]: ~13 fold
- increase of amiloride-sensitive Na+ currents (via ENaC) versus baseline [12, 18]: ~16 fold
- concentration range in which ENaC activation was dose-dependent (ENaC): 5 to 100 nM
- oxygenation (PaO2/FiO2) [13]: significant improvement
- pulmonary shunt fraction (Qs/Qt) [13]: reduction
- effective pharmacological dose range (animal models): 0.5–1.0 mg/kg BW
- absorption from the pulmonary compartment into the systemic circulation [14]: hardly absorbed
- absorption from the pulmonary compartment into the systemic circulation [15]: hardly absorbed
- absorption from the pulmonary compartment into the systemic circulation [16]: hardly absorbed

Structure (SMILES): N=C(N)NC(=O)c1nc(Cl)c(N)nc1N [amiloride, reference compound]
- effect on the AP301-induced increase of Na+ current [10]: could be inhibited
- effect on the AP301-induced increase of Na+ current [11]: could be inhibited
- effect on the AP301-induced increase of Na+ current [12]: could be inhibited
